Values without a mark were called inactive. Records with an inconclusive call do not appear. The source made the active and inactive calls.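 The calls were made as follows, unless noted: active = viability at or below 27.92% in each of two runs, the all-compound median minus 4 SD; inconclusive = no clear call, values can overlap the other calls; inactive = the rest.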
Columns and labels:
[1] = S. cerevisiae growth inhibition in permissive medium (OD615), pilot counter-assay for S. cerevisiae lifespan shortening project, permissive growth control (AID 705;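 active = growth inhibition above 25% in both replicates, a cutoff set 3 SD above the mean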); conditions: OD615, 24 h, at 10 µM, active compounds read high
How it was run: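 System: S. cerevisiae with engineered DeaD lifespan system. Medium: SC raffinose/galactose permissive medium. Doses: single compound dose of 10 µM, 0.25% DMSO final. Schedule: 24 h exposure, 30 °C. Measured by: OD615 turbidity read. Read-out: growth inhibition.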

[2] = S. cerevisiae growth inhibition in restrictive medium, OD615, pilot screen, restrictive growth control, yeast lifespan reduction project (AID 706;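 active = growth inhibition above a set limit, 3 SD over mean compound inhibition, in both replicates, cut at about 43% in these data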;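 also: modified DeaD lifespan yeast strain shifted to restrictive glucose medium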); conditions: OD615, 48 h, at 10 µM, active compounds read high
How it was run: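 Assay system – genetically modified Saccharomyces cerevisiae, DeaD replicative lifespan assay strain · Medium – CSMM-D glucose medium · Doses – 10 µM compound, 0.25% DMSO · Times – 4 h pre-incubation, 48 h exposure at 30 °C · Signal – optical density at 615 nm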

[3] = doxorubicin toxicity protection in MRP-1 cells – H69AR cells, CellTiter-Glo, duplicate, MRP-1 activator project, pilot screen (AID 807;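 active = viability increase at or above a cutoff of the median across tested compounds plus 3 SD, cut at about 8.5% in these data, passing the limit was not always enough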;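 also: compound pretreatment 18-22 h then 72 h combined with doxorubicin; 0% = doxorubicin alone and 100% = vehicle without doxorubicin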); conditions: H69AR viability with doxorubicin, CellTiter-Glo luminescence; at 10 µM; active compounds read high
[4] = viability of HCT116 without oncogenic beta-catenin – human colon tumor cells, pilot screen (AID 823;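 active = cell viability at or below a set limit in both duplicate runs, the limit being the all-compound median minus 4 SD, cut at about 23% in these data, passing the limit was not always enough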;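 also: 0% = wells killed by 20 µM Hyamine and 100% = untreated DMSO cell wells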); conditions: HCT116 beta-catenin knockout viability, CellTiter-Glo, 60 h; at 10 µM; active compounds read low
[5] = viability of PTEN-null HCT116 cells – cell-based, HCT116 clonal line, CellTiter-Glo, pilot screen (AID 824); conditions: HCT116 PTEN-deleted viability, 60 h, at 10 µM, active compounds read low;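 also: 0% = 20 µM Hyamine control and 100% = vehicle cell control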
[6] = RAM pathway blockade in budding yeast – dse1pr::URA3 reporter, 5-FOA selection, pilot screen (AID 869;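 active = inhibition over a set limit, the all-compound mean plus 3 SD, in both replicate runs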;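 also: 0% = DMSO wells with no growth and 100% = 10 µM 1-NA-PP1 with full growth; RAM network block rescues cells from 5-FOA so hits raise OD615 growth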); conditions: S. cerevisiae dse1pr::URA3 5-FOA growth, OD615, 2 d; at 10 µM; active compounds read high; strain carries analog-sensitive mutant Cbk1 kinase
[7] = RAM signaling pathway blockade in yeast – S. cerevisiae, Pdr1DBD-CYC8 efflux-inhibited sensitized strain, primary screen (AID 1298;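 active = RAM network inhibition above 8.4% in each of two replicates, 3 SD over the compound average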;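 also: 0% = DMSO untreated cells without growth and 100% = 10 µM 1-NA-PP1 full growth; higher means more yeast growth rescued from 5-FOA killing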); conditions: S. cerevisiae cbk1-as DSE1-URA3 strain, 5-FOA growth OD615, 2 d; at 50 µM; active compounds read high

SMILES: N=c1n(-c2ccccc2)c(O)cc(=O)n1-c1ccccc1
- growth inhibition [1]: -1.26%
- growth inhibition [2]: 1.77%
- viability increase [3]: 0.05%
- viability [4]: 98.1%
- viability [5]: 99.5%
- inhibition [6]: 0.73%
- RAM network inhibition [7]: 6.52%

SMILES: COc1ccc(NC(=O)C2CCN(S(=O)(=O)c3cccc4cccnc34)CC2)cc1OC
- growth inhibition [1]: -4.2%
- growth inhibition [2]: 0.21%
- viability increase [3]: -1.69%
- viability [4]: 107%
- viability [5]: 96.6%
- inhibition [6]: 1.41%
- RAM network inhibition [7]: 1.04%

SMILES: CCc1ccc(NC(=O)CSc2nnc(Cc3cccn3C)n2-c2ccc(F)cc2)cc1
- growth inhibition [1]: 4.25%
- growth inhibition [2]: 12.9%
- viability increase [3]: -5.81%
- viability [4]: 77.2%
- viability [5]: 68.9%
- inhibition [6]: 0.05%
- RAM network inhibition [7]: 7.15%

SMILES: CCOC(=O)C1CCCN(C(=O)c2ccccc2Oc2ccccc2)C1 (stereo unspecified)
- growth inhibition [1]: -6.35%
- growth inhibition [2]: -9.14%
- viability increase [3]: -1.3%
- viability [4]: 91.1%
- viability [5]: 102%
- inhibition [6]: 0.545%
- RAM network inhibition [7]: 1.27%

SMILES: COc1ccc(S(=O)(=O)Cc2ccc(C(=O)N3CCN(C4CCCCC4)CC3)o2)cc1
- growth inhibition [1]: 8.67%
- growth inhibition [2]: 7.12%
- viability increase [3]: -2.58%
- viability [4]: 78.9%
- viability [5]: 90%
- inhibition [6]: 0.75%
- RAM network inhibition [7]: -1.9%

SMILES: O=C(O)CCNc1cc2ccccc2cc1C(=O)O
- growth inhibition [1]: -15.4%
- growth inhibition [2]: -3.88%
- viability increase [3]: -1.49%
- viability [4]: 97.3%
- viability [5]: 96.5%
- inhibition [6]: 1.59%
- RAM network inhibition [7]: -0.37%

SMILES: COc1ccc(-c2cc(C(F)F)n3ncc(C(=O)N4CCN(C(=O)c5ccco5)CC4)c3n2)cc1
- growth inhibition [1]: -2.55%
- growth inhibition [2]: -0.9%
- viability increase [3]: -5.07%
- viability [4]: 74.5%
- viability [5]: 72.6%
- inhibition [6]: 0.475%
- RAM network inhibition [7]: 10.2%

SMILES: CCn1c2ccccc2c2nnc(SCc3cc(=O)n4ccsc4n3)nc21
- growth inhibition [1]: -8.94%
- growth inhibition [2]: 8.05%
- viability increase [3]: -2.35%
- viability [4]: 93.5%
- viability [5]: 86.3%
- inhibition [6]: 1.52%
- RAM network inhibition [7]: 8.94%

SMILES: CCCC(=O)Nc1cc(=O)n(C)c(=O)n1C
- growth inhibition [1]: -12.8%
- growth inhibition [2]: -4.53%
- viability increase [3]: -1.04%
- viability [4]: 103%
- viability [5]: 94.8%
- inhibition [6]: 0.76%
- RAM network inhibition [7]: -0.88%

SMILES: Cc1ccc(O)c(NC(=O)CCC2CCCCC2)c1
- growth inhibition [1]: -1.6%
- growth inhibition [2]: 1.04%
- viability increase [3]: -3.63%
- viability [4]: 89.4%
- viability [5]: 84.5%
- inhibition [6]: 4.25%
- RAM network inhibition [7]: 4.08%

SMILES: COc1ccccc1OCCNC(=O)c1ccc(S(=O)(=O)N(C)C)cc1
- growth inhibition [1]: -3.92%
- growth inhibition [2]: 3.39%
- viability increase [3]: -1.91%
- viability [4]: 100%
- viability [5]: 91.9%
- inhibition [6]: -0.715%
- RAM network inhibition [7]: 2.71%

SMILES: Oc1c(C(c2cccs2)N2CCN(c3ccccc3)CC2)sc2ncnn12 (stereo unspecified)
- growth inhibition [1]: -13.2%
- growth inhibition [2]: -5.4%
- viability increase [3]: 12.3% (active)
- viability [4]: 90.9%
- viability [5]: 89.5%
- inhibition [6]: 1.53%
- RAM network inhibition [7]: 1.45%

SMILES: Cc1nc2sc(C(c3ccco3)N3CCN(c4ccccc4)CC3)c(O)n2n1 (stereo unspecified)
- growth inhibition [1]: -2.19%
- growth inhibition [2]: -0.705%
- viability increase [3]: 3.13%
- viability [4]: 97.3%
- viability [5]: 101%
- inhibition [6]: 1.73%
- RAM network inhibition [7]: 3%

SMILES: CCOCCCNC(=O)c1cccs1
- growth inhibition [1]: -5.41%
- growth inhibition [2]: -4.17%
- viability increase [3]: -1.31%
- viability [4]: 91%
- viability [5]: 94.4%
- inhibition [6]: 2.22%
- RAM network inhibition [7]: 0.76%

SMILES: CCn1c(COc2cccc3cccnc23)nnc1SCC(=O)O
- growth inhibition [1]: -4.3%
- growth inhibition [2]: 8.66%
- viability increase [3]: -0.53%
- viability [4]: 95.5%
- viability [5]: 91.5%
- inhibition [6]: 2.12%
- RAM network inhibition [7]: 0.05%

SMILES: COc1ccc(C2CC(c3ccc(F)cc3)Nc3nc(N)nn32)cc1 (stereo unspecified)
- growth inhibition [1]: -3.94%
- growth inhibition [2]: 11.2%
- viability increase [3]: 0.02%
- viability [4]: 98.1%
- viability [5]: 94.4%
- inhibition [6]: 1%
- RAM network inhibition [7]: 6.59%

SMILES: CCOCCCNC(=O)C(NC(=O)C1CCC(=O)N1)c1ccc(C)cc1 (stereo unspecified)
- growth inhibition [1]: -2.92%
- growth inhibition [2]: -1.24%
- viability increase [3]: -0.58%
- viability [4]: 109%
- viability [5]: 98.8%
- inhibition [6]: 1.03%
- RAM network inhibition [7]: 5.24%

SMILES: CC(=O)N1CCc2cc(S(=O)(=O)Nc3ccccc3N3CCN(C)CC3)ccc21
- growth inhibition [1]: -7.73%
- growth inhibition [2]: -1.75%
- viability increase [3]: -1.49%
- viability [4]: 94.8%
- viability [5]: 85.8%
- inhibition [6]: 1.71%
- RAM network inhibition [7]: 0.62%
